≈ marks a conversion by molar mass, not a printed value.
What was measured:
Type in all cases: functional
Escherichia coli = test: In vitro minimum inhibitory concentration required to inhibit growth of Escherichia coli.; conditions: Escherichia coli
Method in brief: (§1)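 Broth microdilution per NCCLS; E. coli 51A0150 (poultry lung) and P. multocida 59A0067 (turkey). Overnight BHI plate colonies suspended in saline to OD625 0.09 (0.5 McFarland), diluted 1:100 in BHI broth; final ~5×10^5 cfu/mL against 2-fold serial dilutions in BHI broth.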

Pasteurella multocida [1] = test: Effective dose required to inhibit Pasteurella multocida infection model in mouse by subcutaneous administration; conditions: Pasteurella multocida, sc; read-out: ED50
Method in brief: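 Mice infected intranasally with P. multocida (respiratory disease model); drug given subcutaneously 0.5 h post-infection at 5–80 mg/kg. ED50 derived from number of surviving mice 4 days after infection.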

Pasteurella multocida [2] = test: Minimum inhibitory concentration required to inhibit growth of Pasteurella multocida in vitro by microdilution method.; conditions: Pasteurella multocida; read-out: MIC; method in brief: as §1

| SMILES | MIC (Escherichia coli) | MIC (Pasteurella multocida [2]) | ED50 (Pasteurella multocida [1]) |
| --- | --- | --- | --- |
| CC[C@H]1OC(=O)[C@H](C)[C@@H](O[C@H]2C[C@@](C)(OC)[C@](O)(CSCCO)[C@H](C)O2)[C@H](C)[C@@H](O[C@@H]2O[C@H](C)C[C@H](N(C)C)[C@H]2O)[C@](C)(O)C[C@@H](C)CN[C@H](C)[C@@H](O)[C@]1(C)O | 25 µg/mL (≈ 30.3 µM) | 0.39 µg/mL (≈ 0.473 µM) | > 40 mg/kg |
| CC[C@H]1OC(=O)[C@H](C)[C@@H](O[C@H]2C[C@@](C)(OC)[C@](O)(CNC(C)(C)C)[C@H](C)O2)[C@H](C)[C@@H](O[C@@H]2O[C@H](C)C[C@H](N(C)C)[C@H]2O)[C@](C)(O)C[C@@H](C)CN[C@H](C)[C@@H](O)[C@]1(C)O | 0.39 µg/mL (≈ 0.476 µM) | 0.05 µg/mL (≈ 0.061 µM) | 9.6 mg/kg |
| CCCCNC[C@]1(O)[C@H](C)O[C@@H](O[C@H]2[C@H](C)[C@@H](O[C@@H]3O[C@H](C)C[C@H](N(C)C)[C@H]3O)[C@](C)(O)C[C@@H](C)CN[C@H](C)[C@@H](O)[C@](C)(O)[C@@H](CC)OC(=O)[C@@H]2C)C[C@@]1(C)OC | 0.78 µg/mL (≈ 0.951 µM) | 0.1 µg/mL (≈ 0.122 µM) | 17 mg/kg |
| CC[C@H]1OC(=O)[C@H](C)[C@@H](O[C@H]2C[C@@](C)(OC)[C@@](O)(CNCC3CC3)[C@H](C)O2)[C@H](C)[C@@H](O[C@@H]2O[C@H](C)C[C@H](N(C)C)[C@H]2O)[C@](C)(O)C[C@@H](C)CN[C@H](C)[C@@H](O)[C@]1(C)O | 0.39 µg/mL (≈ 0.477 µM) | 0.1 µg/mL (≈ 0.122 µM) | 5.7 mg/kg |
| CCCNC[C@@]1(O)[C@H](C)O[C@@H](O[C@H]2[C@H](C)[C@@H](O[C@@H]3O[C@H](C)C[C@H](N(C)C)[C@H]3O)[C@](C)(O)C[C@@H](C)CN[C@H](C)[C@@H](O)[C@](C)(O)[C@@H](CC)OC(=O)[C@@H]2C)C[C@@]1(C)OC | 0.39 µg/mL (≈ 0.484 µM) | 0.1 µg/mL (≈ 0.124 µM) | 12 mg/kg |
| CC[C@H]1OC(=O)[C@H](C)[C@@H](O[C@H]2C[C@@](C)(OC)[C@@](O)(CN(C)CCO)[C@H](C)O2)[C@H](C)[C@@H](O[C@@H]2O[C@H](C)C[C@H](N(C)C)[C@H]2O)[C@](C)(O)C[C@@H](C)CN[C@H](C)[C@@H](O)[C@]1(C)O | 1.56 µg/mL (≈ 1.9 µM) | 0.1 µg/mL (≈ 0.122 µM) | 12 mg/kg |
| CC[C@H]1OC(=O)[C@H](C)[C@@H](O[C@H]2C[C@@](C)(OC)[C@@](O)(CNC(C)(C)C)[C@H](C)O2)[C@H](C)[C@@H](O[C@@H]2O[C@H](C)C[C@H](N(C)C)[C@H]2O)[C@](C)(O)C[C@@H](C)CN[C@H](C)[C@@H](O)[C@]1(C)O | 0.39 µg/mL (≈ 0.476 µM) | 0.1 µg/mL (≈ 0.122 µM) | 14 mg/kg |
| CC[C@H]1OC(=O)[C@H](C)[C@@H](O[C@H]2C[C@@](C)(OC)[C@@](O)(CSCCO)[C@H](C)O2)[C@H](C)[C@@H](O[C@@H]2O[C@H](C)C[C@H](N(C)C)[C@H]2O)[C@](C)(O)C[C@@H](C)CN[C@H](C)[C@@H](O)[C@]1(C)O | 1.56 µg/mL (≈ 1.89 µM) | 0.2 µg/mL (≈ 0.242 µM) | 51 mg/kg |
| CCCCCCNC[C@@]1(O)[C@H](C)O[C@@H](OC2[C@@H](C)C(=O)O[C@H](CC)[C@@](C)(O)[C@H](O)[C@@H](C)NC[C@H](C)C[C@@](C)(O)[C@H](O[C@@H]3O[C@H](C)C[C@H](N(C)C)[C@H]3O)[C@H]2C)C[C@@]1(C)OC (stereo not given in full) | 0.78 µg/mL (≈ 0.92 µM) | 0.2 µg/mL (≈ 0.236 µM) | > 80 mg/kg |
| CC[C@H]1OC(=O)[C@H](C)[C@@H](O[C@H]2C[C@@](C)(OC)[C@@](O)(CNCCOC)[C@H](C)O2)[C@H](C)[C@@H](O[C@@H]2O[C@H](C)C[C@H](N(C)C)[C@H]2O)[C@](C)(O)C[C@@H](C)CN[C@H](C)[C@@H](O)[C@]1(C)O | 0.78 µg/mL (≈ 0.949 µM) | < 0.1 µg/mL | 9.5 mg/kg |
| CC[C@H]1OC(=O)[C@H](C)[C@@H](O[C@H]2C[C@@](C)(OC)[C@@](O)(CN(CCO)CCO)[C@H](C)O2)[C@H](C)[C@@H](O[C@@H]2O[C@H](C)C[C@H](N(C)C)[C@H]2O)[C@](C)(O)C[C@@H](C)CN[C@H](C)[C@@H](O)[C@]1(C)O | > 50 µg/mL | 3.13 µg/mL (≈ 3.67 µM) |  |
| CC[C@H]1OC(=O)[C@H](C)[C@@H](O[C@H]2C[C@@](C)(OC)[C@@](O)(CNCC(F)(F)F)[C@H](C)O2)[C@H](C)[C@@H](O[C@@H]2O[C@H](C)C[C@H](N(C)C)[C@H]2O)[C@](C)(O)C[C@@H](C)CN[C@H](C)[C@@H](O)[C@]1(C)O | 1.56 µg/mL (≈ 1.84 µM) | < 0.1 µg/mL | 46 mg/kg |
| CCCCNC[C@@]1(O)[C@H](C)O[C@@H](O[C@H]2[C@H](C)[C@@H](O[C@@H]3O[C@H](C)C[C@H](N(C)C)[C@H]3O)[C@](C)(O)C[C@@H](C)CN[C@H](C)[C@@H](O)[C@](C)(O)[C@@H](CC)OC(=O)[C@@H]2C)C[C@@]1(C)OC | 0.39 µg/mL (≈ 0.476 µM) | < 0.1 µg/mL | 23 mg/kg |

Continued, in another order:

| MIC (Escherichia coli) | MIC (Pasteurella multocida [2]) | SMILES | ED50 (Pasteurella multocida [1]) |
| --- | --- | --- | --- |
| 0.39 µg/mL (≈ 0.492 µM) | 0.05 µg/mL (≈ 0.0631 µM) | CC[C@H]1OC(=O)[C@H](C)[C@@H](O[C@H]2C[C@@](C)(OC)[C@](O)(CN(C)C)[C@H](C)O2)[C@H](C)[C@@H](O[C@@H]2O[C@H](C)C[C@H](N(C)C)[C@H]2O)[C@](C)(O)C[C@@H](C)CN[C@H](C)[C@@H](O)[C@]1(C)O | 5.9 mg/kg |
| 0.2 µg/mL (≈ 0.244 µM) | 0.05 µg/mL (≈ 0.0611 µM) | CC[C@H]1OC(=O)[C@H](C)[C@@H](O[C@H]2C[C@@](C)(OC)[C@](O)(CN3CCCC3)[C@H](C)O2)[C@H](C)[C@@H](O[C@@H]2O[C@H](C)C[C@H](N(C)C)[C@H]2O)[C@](C)(O)C[C@@H](C)CN[C@H](C)[C@@H](O)[C@]1(C)O | < 10 mg/kg |
| 0.39 µg/mL (≈ 0.469 µM) | 0.05 µg/mL (≈ 0.0601 µM) | CC[C@H]1OC(=O)[C@H](C)[C@@H](O[C@H]2C[C@@](C)(OC)[C@](O)(CN3CCCCC3)[C@H](C)O2)[C@H](C)[C@@H](O[C@@H]2O[C@H](C)C[C@H](N(C)C)[C@H]2O)[C@](C)(O)C[C@@H](C)CN[C@H](C)[C@@H](O)[C@]1(C)O |  |
| 0.78 µg/mL (≈ 0.97 µM) | 0.1 µg/mL (≈ 0.124 µM) | CC[C@H]1OC(=O)[C@H](C)[C@@H](O[C@H]2C[C@@](C)(OC)[C@](O)(CNC3CC3)[C@H](C)O2)[C@H](C)[C@@H](O[C@@H]2O[C@H](C)C[C@H](N(C)C)[C@H]2O)[C@](C)(O)C[C@@H](C)CN[C@H](C)[C@@H](O)[C@]1(C)O | 15 mg/kg |
| 6.25 µg/mL (≈ 8.18 µM) | 0.39 µg/mL (≈ 0.51 µM) | CC[C@H]1OC(=O)[C@H](C)[C@@H](O[C@H]2C[C@@](C)(OC)[C@](O)(CN)[C@H](C)O2)[C@H](C)[C@@H](O[C@@H]2O[C@H](C)C[C@H](N(C)C)[C@H]2O)[C@](C)(O)C[C@@H](C)CN[C@H](C)[C@@H](O)[C@]1(C)O |  |
| 0.39 µg/mL (≈ 0.492 µM) | < 0.1 µg/mL | CC[C@H]1OC(=O)[C@H](C)[C@@H](O[C@H]2C[C@@](C)(OC)[C@@](O)(CN(C)C)[C@H](C)O2)[C@H](C)[C@@H](O[C@@H]2O[C@H](C)C[C@H](N(C)C)[C@H]2O)[C@](C)(O)C[C@@H](C)CN[C@H](C)[C@@H](O)[C@]1(C)O | 9.9 mg/kg |
| 0.2 µg/mL (≈ 0.244 µM) | 50 µg/mL (≈ 61.1 µM) | CC[C@H]1OC(=O)[C@H](C)[C@@H](O[C@H]2C[C@@](C)(OC)[C@@](O)(CN3CCCC3)[C@H](C)O2)[C@H](C)[C@@H](O[C@@H]2O[C@H](C)C[C@H](N(C)C)[C@H]2O)[C@](C)(O)C[C@@H](C)CN[C@H](C)[C@@H](O)[C@]1(C)O | 7.3 mg/kg |
| 0.2 µg/mL (≈ 0.249 µM) | 0.05 µg/mL (≈ 0.0622 µM) | CC[C@H]1OC(=O)[C@H](C)[C@@H](O[C@H]2C[C@@](C)(OC)[C@@](O)(CNC3CC3)[C@H](C)O2)[C@H](C)[C@@H](O[C@@H]2O[C@H](C)C[C@H](N(C)C)[C@H]2O)[C@](C)(O)C[C@@H](C)CN[C@H](C)[C@@H](O)[C@]1(C)O | 20 mg/kg |
| 6.25 µg/mL (≈ 8.18 µM) | 0.39 µg/mL (≈ 0.51 µM) | CC[C@H]1OC(=O)[C@H](C)[C@@H](O[C@H]2C[C@@](C)(OC)[C@@](O)(CN)[C@H](C)O2)[C@H](C)[C@@H](O[C@@H]2O[C@H](C)C[C@H](N(C)C)[C@H]2O)[C@](C)(O)C[C@@H](C)CN[C@H](C)[C@@H](O)[C@]1(C)O | 30 mg/kg |
| 0.78 µg/mL (≈ 0.956 µM) | 0.05 µg/mL (≈ 0.0613 µM) | CC[C@H]1OC(=O)[C@H](C)[C@@H](O[C@H]2C[C@@](C)(OC)[C@@](O)(Cn3ccnn3)[C@H](C)O2)[C@H](C)[C@@H](O[C@@H]2O[C@H](C)C[C@H](N(C)C)[C@H]2O)[C@](C)(O)C[C@@H](C)CN[C@H](C)[C@@H](O)[C@]1(C)O | 23 mg/kg |
| 0.78 µg/mL (≈ 0.953 µM) | 0.1 µg/mL (≈ 0.122 µM) | CC[C@H]1OC(=O)[C@H](C)[C@@H](O[C@H]2C[C@@](C)(OC)[C@@](O)(CN(C)C3CC3)[C@H](C)O2)[C@H](C)[C@@H](O[C@@H]2O[C@H](C)C[C@H](N(C)C)[C@H]2O)[C@](C)(O)C[C@@H](C)CN[C@H](C)[C@@H](O)[C@]1(C)O | 17 mg/kg |
| 3.13 µg/mL (≈ 3.75 µM) | 0.2 µg/mL (≈ 0.24 µM) | CC[C@H]1OC(=O)[C@H](C)[C@@H](O[C@H]2C[C@@](C)(OC)[C@@](O)(CN3CCOCC3)[C@H](C)O2)[C@H](C)[C@@H](O[C@@H]2O[C@H](C)C[C@H](N(C)C)[C@H]2O)[C@](C)(O)C[C@@H](C)CN[C@H](C)[C@@H](O)[C@]1(C)O | 49 mg/kg |
| 3.13 µg/mL (≈ 3.84 µM) | 0.2 µg/mL (≈ 0.245 µM) | CC[C@H]1OC(=O)[C@H](C)[C@@H](O[C@H]2C[C@@](C)(OC)[C@@](O)(Cn3ccnc3)[C@H](C)O2)[C@H](C)[C@@H](O[C@@H]2O[C@H](C)C[C@H](N(C)C)[C@H]2O)[C@](C)(O)C[C@@H](C)CN[C@H](C)[C@@H](O)[C@]1(C)O | 20 mg/kg |

— ChEMBL document CHEMBL1135354, “Synthesis and activity of a novel class of tribasic macrocyclic antibiotics: the triamilides” (2002)
